The source made the active and inactive calls. No cut-off for these calls is given here.
What was measured:
[1] = biological target: T1, Multidrug resistance protein CDR1 (Candida albicans, UniProt P43071); test: Inhibition of GFP-tagged Candida albicans CDR1 expressed in Saccharomyces cerevisiae assessed as inhibition of R6G efflux
Method in brief: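 S. cerevisiae AD-CDR1 cells were grown 5 h, then de-energized 45 min in 5 mM deoxyglucose/5 mM dinitrophenol in glucose-free PBS. Compound (10–100 μM) was added 5 min before 10 μM R6G, and cells were loaded 40 min at 30°C. After washing, efflux was started with 2% glucose. Supernatant A527 was read at 40 min, with glucose-free controls. Means of three independent experiments.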

[2] = tested on: Saccharomyces cerevisiae; test: Toxicity against CDR2-expressing Saccharomyces cerevisiae AD after 48 hrs by MTT assay
[3] = tested on: Saccharomyces cerevisiae; test: Toxicity against Candida albicans MDR1-expressing Saccharomyces cerevisiae AD1-8u after 48 hrs by MTT assay
[4] = tested on: Saccharomyces cerevisiae; test: Toxicity against Saccharomyces cerevisiae AD1-8u after 48 hrs by MTT assay
[5] = biological target: Multidrug resistance protein CDR1 (Candida albicans) (UniProt P43071); settings: 100 uM
[6] = biological target: Multidrug resistance protein CDR1 (Candida albicans) (UniProt P43071); settings: 100 uM; remark: listed apart in the source
[7] = tested on: Saccharomyces cerevisiae; test: Toxicity against CDR1-expressing Saccharomyces cerevisiae AD after 48 hrs by MTT assay
[8] = biological target: T1, Multidrug resistance protein CDR1; test: Displacement of [125I]IAAP from GFP-tagged Candida albicans CDR1 expressed in Saccharomyces cerevisiae
Method in brief: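 Crude membranes (50 μg) from S. cerevisiae AD-CDR1 cells were preincubated with compound for 10 min at 37°C in 50 mM Tris-HCl pH 7.5. They were then given 3–6 nM [125I]IAAP for 5 min under subdued light and UV-crosslinked at 365 nm for 10 min at room temperature. Cdr1p was immunoprecipitated with anti-GFP, run on 7% Tris-acetate gel, and the band quantified by phosphorimager.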

[9] = tested on: Candida albicans; test: Effect on CDR1 expression in Candida albicans at 100 uM by Western blot analysis; format: functional, organism-based
[10] = tested on: Saccharomyces cerevisiae; test: Toxicity against PDR5-expressing Saccharomyces cerevisiae AD after 48 hrs by MTT assay
[11] = tested on: Candida albicans; test: Antifungal activity against Candida albicans by checkerboard method in presence of itraconazole; format: functional
Method in brief: (§1)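 Checkerboard (CLSI method) on S. cerevisiae AD1-8u cells overexpressing GFP-tagged C. albicans Cdr1p (AD-CDR1). […] FIC = MIC in combination/MIC alone.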

[12] = tested on: Candida albicans; test: Antifungal activity against Candida albicans by checkerboard method in presence of ketoconazole; format: functional; method in brief: as §1
[13] = tested on: Candida albicans; test: Antifungal activity against Candida albicans by checkerboard method in presence of miconazole; format: functional; method in brief: as §1
[14] = tested on: Candida albicans; test: Antifungal activity against Candida albicans by checkerboard method in presence of R6G; format: functional; method in brief: as §1
[15] = tested on: COc1cc(/C=C/C(=O)CC(=O)/C=C/c2ccc(O)c(OC)c2)ccc1O; settings: Candida albicans

Q: Which IC50 [1] does the source give for `O=C(/C=C/c1ccc(O)cc1)CC(=O)/C=C/c1ccc(O)cc1` [BISDEMETHOXYCURCUMIN] here?
A: Its IC50 is 40 µM.

Q: What does the source list for `COc1cc(/C=C/C(=O)CC(=O)/C=C/c2ccc(O)c(OC)c2)ccc1O` [CURCUMIN]?
A: IC50 [2]: 411 µM; IC50 [3]: 455 µM; IC50 [4]: 422 µM; IC50 [1]: 40 µM; inhibition [5]: Active; inhibition [6]: inactive; IC50 [7]: 493 µM; IC50 [8]: 14.2 µM; Activity [9]: inactive; IC50 [10]: 498 µM

Q: `COc1cc(/C=C/C(O)=C/C(=O)/C=C/c2ccc(O)cc2)ccc1O` [DEMETHOXYCURCUMIN] was tested. Which IC50 [1] did it give?
A: The IC50 was 45 µM.

Q: `CCC(C)n1ncn(-c2ccc(N3CCN(c4ccc(OCC5COC(Cn6cncn6)(c6ccc(Cl)cc6Cl)O5)cc4)CC3)cc2)c1=O` (configuration not stated) [ITRACONAZOLE] was tested. Which FIC [11] did it give?
A: The FIC was 0.005.

Q: How did the FIC [12] turn out when `CC(=O)N1CCN(c2ccc(OCC3COC(Cn4ccnc4)(c4ccc(Cl)cc4Cl)O3)cc2)CC1` (configuration not stated) [KETOCONAZOLE] was run?
A: Its FIC is 0.0054.

Q: What about the FIC [13] of the same compound?
A: The FIC was 0.005.

Q: With `CC/N=c1\cc2oc3cc(NCC)c(C)cc3c(-c3ccccc3C(=O)OCC)c-2cc1C.Cl` [RHODAMINE 6G HYDROCHLORIDE] as the compound, how does the FIC [14] read?
A: The FIC was 0.0013.

Q: For “Multidrug resistance protein CDR1 (Candida albicans) (from UniProt P43071)”, which Km [15] is on record?
A: The Km was 5.87 µM.

Source: ChEMBL document CHEMBL1649543 (Antimicrob Agents Chemother, 2009)
